# This is a sample that favours compounds with a hit; in the whole collection about 2.5% have one here.
# proKLK7 act: proKLK7 (human) activation, primary screen; P49862; purified proKLK7, EDANS-DABCYL substrate fluorescence; 100% is mature enzyme control, 0% vehicle; activation, % at 7 µM; hit rate 0.9% among 370,000;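 active = activation above the mean of all tested compounds plus 3 SD, computed per campaign excluding outliers beyond control limits, cut at about 13% in these data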
# NR2E3 ag-1: agonists of human nuclear receptor NR2E3. inhibition of corepressor binding, % at 4.78 µM. hit rate 0.12% among 320,000. GST-NR2E3/biotin-RetCOR TR-FRET, 1536-well. AID 2300;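 active = percent inhibition above the cutoff of mean plus 3 SD of all tested compounds, set per screening campaign, cut at about 20% in these data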;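 note: 0% = DMSO wells and 100% = biotin wells as full block of FRET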
#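 Material – GST-tagged NR2E3 plus biotinylated RetCOR corepressor · Quantity – NR2E3 fusion 1.35 nM · Times – 5 h incubation at 4 °C · Medium – pH 7.5 Tris-based buffer · Technique – TR-FRET, Eu(K)-anti-GST donor, streptavidin-D2 acceptor, ex 340, em 617/671 nm · Benchmarks – high control biotin, low control 0.6% DMSO · Format – 1536-well plates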
# GASC-1 inh: human JMJD2C demethylase inhibition; Q9H3R0; GST-JMJD2C(1-420) H3K9me3 demethylation, DELFIA europium; inhibition, % at 2.35 µM; hit rate 0.069% among 330,000;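 active = more than half of a compound's replicate wells show inhibition beyond 50%, single wells judged on their own value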;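 note: signal counts dimethyl H3K9 product captured on neutravidin plate; 0% = median of DMSO wells and 100% = 0.3 times that DMSO median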
# NR2E3 ag-2: agonists of human NR2E3 nuclear receptor; Q9Y5X4; CHO-S Gal4-NCOR/VP16-NR2E3 two-hybrid, luciferase; inhibition of corepressor binding, % at 3.98 µM; hit rate 0.35% among 360,000; AID 602229;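 active = inhibition above the mean of all tested compounds plus 3 SD, cut at about 70% in these data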;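 note: 0% = DMSO with NR2E3 transfected cells and 100% = cells lacking NR2E3 construct; higher means lower luciferase signal from less NR2E3 corepressor binding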
# ADAM17 inh: ADAM17 inhibition, QFRET primary screen; P78536; recombinant ADAM17, EDANS/DABCYL FRET peptide cleavage; inhibition, % at 6.95 µM; hit rate 0.83% among 370,000;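 active = inhibition above the mean of compounds lying between control limits plus 3 SD, set per campaign, cut at about 8.5% in these data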;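 note: 0% = DMSO-only wells as the low control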
# ADAM10 inh: inhibitors of human ADAM10; recombinant ADAM10, EDANS/DABCYL FRET peptide cleavage, 3 h; O14672; hit rate 0.62% among 370,000; inhibition, % at 7 µM; AID 720582;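 active = inhibition above a per-campaign cutoff equal to the mean of compounds falling between control-based bounds plus 3 SD, cut at about 20% in these data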;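 note: 0% = DMSO wells while the 100% control is not disclosed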
# Target sequence (O14672 214-748 limits assumed): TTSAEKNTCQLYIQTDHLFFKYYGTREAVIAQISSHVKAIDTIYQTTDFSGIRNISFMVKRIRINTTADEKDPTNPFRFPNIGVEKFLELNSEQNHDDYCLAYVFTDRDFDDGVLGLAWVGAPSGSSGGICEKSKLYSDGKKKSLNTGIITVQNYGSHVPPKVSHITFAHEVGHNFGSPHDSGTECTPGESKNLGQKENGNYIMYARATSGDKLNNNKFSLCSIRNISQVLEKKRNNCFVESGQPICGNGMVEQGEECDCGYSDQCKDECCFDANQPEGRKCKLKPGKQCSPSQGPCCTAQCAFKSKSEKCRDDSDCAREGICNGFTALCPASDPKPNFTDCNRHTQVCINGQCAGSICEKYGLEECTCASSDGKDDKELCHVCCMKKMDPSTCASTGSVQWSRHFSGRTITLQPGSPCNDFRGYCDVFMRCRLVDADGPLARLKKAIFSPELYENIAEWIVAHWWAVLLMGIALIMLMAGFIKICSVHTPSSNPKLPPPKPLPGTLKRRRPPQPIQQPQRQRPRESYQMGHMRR
# NR2E3 ag conf: NR2E3 agonism confirmed in two-hybrid assay | shares compounds with NR2E3 ag-2 | CHO-S mammalian two-hybrid NR2E3-NCOR, luciferase luminescence | inhibition, % at 3.98 µM | hit rate 51% among 2,300 | AID 624378;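 active = average inhibition above a cutoff equal to the mean inhibition of all tested compounds plus one SD, cut at about 70% in these data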;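 note: 0% = DMSO in NR2E3 cells and 100% = DMSO in cells lacking NR2E3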
# GAL4-VP16 luc: reduces GAL4-VP16 reporter signal in NR2E3 counterscreen; shares compounds with NR2E3 ag-2; CHO-S GAL4-VP16 luciferase reporter, luminescence; inhibition, % at 3.98 µM; hit rate 29% among 2,300;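 active = mean inhibition above a cutoff equal to the average over all tested compounds plus one standard deviation, cut at about 70% in these data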;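 note: luciferase from a UAS reporter driven by GAL4-VP16 transactivation; 0% = DMSO with VP16-transfected cells and 100% = DMSO with cells lacking VP16; higher means less reporter light so more repression of VP16 activity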
# ADAM10 confirm: human ADAM10 inhibition, confirmation | shares compounds with ADAM10 inh | ADAM10 QFRET peptide cleavage, EDANS fluorescence | inhibition, % at 6.95 µM | hit rate 1% among 2,100 | AID 743208;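 active = inhibition above about 20% chosen separately for each screening run, limit read from the data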;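 note: 0% = DMSO wells and 100% = marimastat wells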
# ADAM17 ctr: inhibits human ADAM17 in ADAM10 exosite counter-screen; AID 743214; hit rate 0.5% among 2,100; inhibition, % at 6.95 µM; shares compounds with ADAM10 inh; ADAM17 QFRET peptide cleavage, EDANS fluorescence;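 active = mean triplicate inhibition above the solvent-only control wells' mean plus 3 SD, cut at about 12% in these data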;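 note: 0% = DMSO wells and 100% = marimastat wells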
# ADAM10 counter: ADAM10 inhibition, counter-screen for ADAM17 exosite hits | shares compounds with ADAM17 inh | inhibition, % at 6.95 µM | hit rate 47% among 2,900 | AID 743256 | recombinant ADAM10, EDANS/DABCYL FRET peptide cleavage, 3 h;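 active = mean inhibition over the triplicate runs exceeds the activity threshold set in the earlier primary screen, cut at about 20% in these data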;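 note: 0% = DMSO wells and 100% = marimastat wells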
# ADAM17 confirm: confirmation of inhibitors of human ADAM17; hit rate 65% among 2,900; shares compounds with ADAM17 inh; recombinant ADAM17, EDANS/DABCYL QFRET peptide cleavage; AID 743257; inhibition, % at 6.95 µM;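 active = mean inhibition across replicates above the hit cutoff set in the primary screen, cut at about 8.5% in these data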;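 note: 0% = DMSO wells and 100% = marimastat wells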
# An asterisk follows results filed as active; . = no result shown.
SMILES,proKLK7 act,NR2E3 ag-1,GASC-1 inh,NR2E3 ag-2,ADAM17 inh,ADAM10 inh,NR2E3 ag conf,GAL4-VP16 luc,ADAM10 confirm,ADAM17 ctr,ADAM10 counter,ADAM17 confirm
CC(C)C1Nc2c(O)cc(Cl)c([N+](=O)[O-])c2C2C=CCC21 (stereo unspecified),0,.,-10,99*,15*,19,100*,91*,.,.,21*,14*
CC(=O)N1c2ccc(S(=O)(=O)N3CCC(C(=O)Nc4cccc(C(F)(F)F)c4)CC3)cc2CC1C (stereo unspecified),0,-1,0,59,10*,11,61,44,.,.,12,9.4*
CCOc1ccc(CN(C)Cc2cc(=O)oc3c(C)c(C)ccc23)cc1OC,0,.,.,86*,9.4*,7,88*,81*,.,.,-4,-1
CCCCc1ncc(CN2CCC(n3nccc3NC(=O)c3ccccc3Cl)CC2)[nH]1,0,5,-2,-19,-5,-10,.,.,.,.,.,.
CC(=O)N1c2ccc(S(=O)(=O)N3CCC(C(=O)N4CCN(c5cc(Cl)ccc5C)CC4)CC3)cc2CC1C (stereo unspecified),1,3,-3,87*,18*,23*,90*,78*,7,1,30*,17*
COc1ccc(CN2C(=O)N3Cc4ccccc4C3CS2(=O)=O)cc1 (stereo unspecified),0,.,.,.,2,3,.,.,.,.,.,.
O=[N+]([O-])c1ccccc1SN(Cc1ccccc1)c1ccccn1,0,-2,1,-18,0,-15,.,.,.,.,.,.
COc1cc(S(=O)(=O)NCc2ccc(F)cc2)ccc1-n1cnnn1,0,0,-2,-12,-1,0,.,.,.,.,.,.
CC(O)(c1ccc(F)c(F)c1)c1nc(-c2cc3ccccc3o2)cs1 (stereo unspecified),0,.,.,58,9.6*,27*,61,48,12,3,36*,18*
CC(=O)N1C[C@@H](c2c[nH]c3ccccc23)C=C[C@H]1C(=O)NS(=O)(=O)c1ccc(C)cc1,0,.,.,.,-8,-14,.,.,.,.,.,.
COc1ccc(/C(C)=N/NC(=S)NCc2ccco2)cc1,0,-1,2,48,-4,7,4,-10,.,.,.,.
CC(C)C(C(=O)NCc1ccccc1)N1CCN(C(=O)C2CCCO2)CC1 (stereo unspecified),1,.,.,.,-1,-3,.,.,.,.,.,.
COc1cc2cc(Oc3ccc4ccc(=O)oc4c3)c(=O)oc2cc1OC(=O)/C=C/c1ccccc1,0,1,8,-31,-9,-32,.,.,.,.,.,.
COc1ccc(Cl)cc1-c1cc(C(=O)N[C@H](C)c2ccccc2)[nH]n1,0,.,.,7,4,5,.,.,.,.,.,.
COc1ccc(-c2noc(=O)n2CC(=O)N2CCC(Cc3ccccc3)CC2)cc1,0,2,4,-2,-2,-12,.,.,.,.,.,.
Cc1cc(C)c(CN2CCN(C(=O)Cn3cnc4c(NCc5ccccc5)ncnc43)CC2)c(C)c1,0,.,.,83*,16*,28*,88*,70,3,1,29*,14*
CCN(CC)S(=O)(=O)c1ccc(N2CCOCC2)c(NS(=O)(=O)c2cc(C(C)(C)C)ccc2C)c1,0,1,-2,50,17*,36*,66,-18,3,1,31*,15*
O=C(c1ccc(CSc2nc3ccncc3[nH]2)cc1)N1CCN(c2cccc(Cl)c2)CC1,0,2,9,88*,9.1*,15,98*,69,.,.,28*,15*
CCN(C(=O)c1ccc(C(C)(C)C)cc1)c1nnc(Cn2nnc3ccccc32)s1,0,1,-32,89*,9.3*,12,92*,77*,.,.,18,9.5*
Cc1ccccc1NC(=S)NCCC(c1ccccc1)c1ccccc1,1,0,2,50,16*,37*,11,10,7,3,8,7
O=C(O)c1ccc2c3c(cccc13)C(=O)N(c1ccccc1)C2=O,0,3,11,4,-8,-24,.,.,.,.,.,.
Cc1ccc(NC(=O)c2c(C(F)(F)F)nn(C)c2SCc2cccc(C(F)(F)F)c2)cc1C,0,2,3,49,14*,37*,55,44,7,2,45*,25*
CN(CC(=O)Nc1cccc(F)c1)C(=O)c1cccc(S(=O)(=O)N2CCN(c3ccc(F)cc3)CC2)c1,0,.,.,50,15*,20*,46,26,3,1,23*,10*
Cc1ccc(NS(=O)(=O)c2ccc(C3CCCCC3)cc2)cc1,0,0,47,77*,8.9*,11,94*,70,.,.,38*,18*
CSCc1nnc(NC(=O)c2ccc(S(=O)(=O)N(CC(C)C)CC(C)C)cc2)o1,.,.,18,.,.,.,.,.,.,.,.,.
CCN(CC)S(=O)(=O)c1cccc(NC(=O)Nc2cccc(C(F)(F)F)c2)c1,1,-1,7,75*,11*,30*,65,53,6,2,55*,29*
CCCc1ccc(C(C)NC(=S)NCc2ccc(F)cc2)cc1 (stereo unspecified),0,2,1,77*,9.1*,12,29,28,.,.,34*,17*
CCn1cc(C(=O)O)c(=O)c2cnc(N3CCN(C(=S)NC(=O)c4ccc(Cl)cc4)CC3)nc21,.,2,1,.,.,.,.,.,.,.,.,.
CCc1nnc(NC(=O)CSCc2cc(=O)n3ccsc3n2)s1,0,1,-1,-13,-4,2,.,.,.,.,.,.
CSc1ccc(C2c3[nH]c4ccccc4c3CCN2C(=O)c2cc(C)n(C)n2)cc1 (stereo unspecified),.,-2,-2,.,.,.,.,.,.,.,.,.
